# From ChEMBL document CHEMBL3612009, “Synthesis and structure-activity relationship study of a new series of antiparasitic aryloxyl thiosemicarbazones inhibiting Trypanosoma cruzi cruzain” (Eur J Med Chem, 2015)
# Assays:
# [1] = system: Trypanosoma cruzi; assay: Antiparasitic activity against epimastigotes of Trypanosoma cruzi Dm28c assessed as reduction of parasite count after 5 days; assay type: functional; conditions: 120 h
# [2] = system: Trypanosoma cruzi; assay: Antiparasitic activity against trypomastigotes of Trypanosoma cruzi Y assessed as reduction of parasite count after 24 hrs; assay type: functional
# [3] = Cytotoxicity against BALB/c mouse splenocytes assessed as maximum non-toxic concentration by measuring [3H]-thymidine incorporation after 24 hrs by liquid scintillation counting; assay type: cell-based, Splenocyte
# How it was run: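 BALB/c splenocytes, 5 x 10^6 cells/well, given compounds at 1.23, 3.7, 33.33 and 100 µg/mL, 1% DMSO final, triplicate; 24 h at 37 °C, 5% CO2. Then 1.0 µCi [3H]-thymidine added; cells harvested and counted by liquid scintillation. Highest non-cytotoxic concentration taken from % incorporation.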
# [4] = system: Trypanosoma cruzi; assay: Antitrypanosomal activity against amastigote and trypomastigote forms of Trypanosoma cruzi Tulahuen expressing beta-galactosidase gene infected in mouse L-929 cells assessed as inhibition of parasite growth after 7 days by colorimetric betagalactosidase assay; assay type: functional, organism-based; conditions: L929, 168 h
# [5] = Cytotoxicity against mouse L929 cells assessed as cell viability after 96 hrs by alamarBlue assay; assay type: cell-based
# How it was run: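 Uninfected L-929 cells at the same cell number and timing as the beta-galactosidase assay; increasing concentrations starting at the T. cruzi IC50, quadruplicate. After 96 h, alamarBlue added; absorbance at 570 and 600 nm read 6 h later. Viability as % reduction versus untreated; CC50 by linear interpolation.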
# [6] = Selectivity index, ratio of CC50 for mouse L929 cells to IC50 for amastigote and trypomastigote forms of Trypanosoma cruzi Tulahuen; assay type: functional
# How it was run: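 SI = CC50 in uninfected L-929 fibroblasts (alamarBlue, 96 h) divided by IC50 against intracellular amastigote/trypomastigote forms (beta-galactosidase assay, 7 days).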
# [7] = target: Cruzipain (Trypanosoma cruzi) (UniProt P25779); assay: Inhibition of Trypanosoma cruzi catalytic activity of cruzain using Z-FR-AMC as substrate at 50 uM after 10 mins by fluorescence assay
# Cruzipain (Trypanosoma cruzi), sequence (P25779 123-467 limits assumed): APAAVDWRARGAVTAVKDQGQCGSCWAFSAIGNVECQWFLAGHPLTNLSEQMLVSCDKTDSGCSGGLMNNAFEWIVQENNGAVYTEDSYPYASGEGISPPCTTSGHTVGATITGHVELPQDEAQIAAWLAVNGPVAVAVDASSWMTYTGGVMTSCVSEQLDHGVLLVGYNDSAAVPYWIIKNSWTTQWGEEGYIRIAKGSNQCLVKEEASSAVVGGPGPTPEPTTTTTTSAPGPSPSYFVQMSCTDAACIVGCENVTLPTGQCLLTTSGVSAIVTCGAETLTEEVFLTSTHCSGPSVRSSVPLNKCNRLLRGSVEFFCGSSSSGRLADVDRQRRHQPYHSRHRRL
# [8] = system: Trypanosoma cruzi; assay: Antitrypanosomal activity against amastigote and trypomastigote forms of Trypanosoma cruzi Tulahuen expressing beta-galactosidase gene infected in mouse L-929 cells assessed as inhibition of parasite growth at 100 uM after 7 days by colorimetric betagalactosidase assay; assay type: functional; conditions: L929, 168 h
Structure (SMILES),IC50 [1],CC50 [2],MNTC at 24 h [3],IC50 [4],CC50 at 96 h [5],Ratio CC50/IC50 [6],inhibition [7],inhibition at 100 µM [8]
COc1ccc(OC/C(=N\NC(N)=S)c2ccc(Br)cc2)cc1,1.8 µM,3.7 µM,< 2500 nM,8.9 µM,102 µM,11.4,75.8%,> 70%
CNC(=S)N/N=C(/COc1ccc(Br)cc1)c1ccc(OC)cc1,4.5 µM,3.6 µM,–,–,–,–,29.8%,> 70%
CCc1ccc(OC/C(=N\NC(N)=S)c2ccc(Br)cc2)cc1,2.1 µM,1.8 µM,2600 nM,6.4 µM,< 25.5 µM,<4,75.1%,> 70%
NC(=S)N/N=C(\COc1ccc(I)cc1)c1ccc(Br)cc1,2.9 µM,2.1 µM,2100 nM,8.6 µM,< 20.4 µM,2.4,63.3%,> 70%
COc1ccc(/C(COc2ccc(Br)cc2)=N\NC(N)=S)cc1,3.1 µM,5 µM,2500 nM,11.9 µM,< 25.4 µM,<2.1,38.7%,> 70%
COc1cccc(OC/C(=N\NC(N)=S)c2ccc(Br)cc2)c1,3.7 µM,1.2 µM,2500 nM,9.9 µM,50.7 µM,5.1,62.8%,> 70%
Fc1ccc(/C(COc2ccc(Br)cc2)=N\NC(=S)Nc2ccccc2)cc1,–,15.6 µM,–,–,–,–,35%,> 70%
CC(C)(C)c1ccc(OC/C(=N\NC(N)=S)c2ccc(Br)cc2)cc1,5.2 µM,2.2 µM,2400 nM,15.2 µM,23.8 µM,1.6,85.3%,> 70%
NC(=S)N/N=C(\COc1cccc(-c2ccccc2)c1)c1ccc(Br)cc1,4.4 µM,28.3 µM,2300 nM,> 182 µM,–,–,65.4%,> 70%
NC(=S)N/N=C(\COc1ccc2ccccc2c1)c1ccc(Br)cc1,5.3 µM,5 µM,2400 nM,13.5 µM,> 193 µM,>14.3,72.1%,> 70%
NC(=S)N/N=C(\COc1ccc(Cl)cc1)c1ccc(Br)cc1,4.6 µM,5.7 µM,< 2500 nM,11.2 µM,< 25.1 µM,<2.2,73.6%,> 70%
NC(=S)N/N=C(\COc1ccccc1)c1ccc(Br)cc1,3 µM,6.6 µM,137000 nM,5.4 µM,54.9 µM,10.2,61.8%,> 70%
NC(=S)N/N=C(/COc1ccc(Br)cc1)c1ccccc1,14.5 µM,2.4 µM,68600 nM,10.2 µM,< 27.5 µM,<2.7,67.6%,> 70%
CC1CS(=O)(=O)CCN1/N=C/c1ccc([N+](=O)[O-])o1 (stereo not given) [NIFURTIMOX],–,2.7 µM,–,–,–,–,–,–
NC(=S)N/N=C(\COc1ccccc1Cl)c1ccc(Br)cc1,3.5 µM,6 µM,< 2500 nM,13.5 µM,25.1 µM,1.9,58.9%,> 70%
COc1ccc(/C(COc2ccc(Br)cc2)=N\NC(=S)Nc2ccccc2)cc1,10.2 µM,–,–,–,–,–,42.8%,> 70%
NC(=S)N/N=C(\COc1cccc(Cl)c1Cl)c1ccc(Br)cc1,4.4 µM,5.7 µM,23100 nM,10.8 µM,23.1 µM,2.8,81.8%,> 70%
NC(=S)N/N=C(/COc1ccc(Br)cc1)c1cccc2ccccc12,7.5 µM,14.7 µM,2400 nM,4.8 µM,12.1 µM,2.5,73.6%,> 70%
CNC(=S)N/N=C(/COc1ccc(Br)cc1)c1ccc(F)cc1,15.7 µM,7.4 µM,–,–,–,–,30%,> 70%
NC(=S)N/N=C(/COc1ccc(Br)cc1)c1ccc(F)cc1,3.8 µM,3.6 µM,2600 nM,10.7 µM,< 26.2 µM,<2.5,53.1%,> 70%
NC(=S)N/N=C(\COc1cccc(Br)c1)c1ccc(Br)cc1,3.9 µM,6.2 µM,2700 nM,149 µM,> 180 µM,>1.2,81.3%,> 70%
Cc1ccc(/C(COc2ccc(Br)cc2)=N\NC(N)=S)cc1,3.7 µM,3.1 µM,13200 nM,7.9 µM,13.2 µM,1.7,70.9%,> 70%
NC(=S)N/N=C(\COc1ccc(-c2ccccc2)cc1)c1ccc(Br)cc1,4.1 µM,12.3 µM,22700 nM,76.6 µM,90.8 µM,1.2,63.7%,> 70%
NC(=S)N/N=C(/COc1ccc(Br)cc1)c1ccc(Cl)cc1,3.6 µM,5.3 µM,12500 nM,14.8 µM,25.1 µM,1.7,67.5%,> 70%
NC(=S)N/N=C(\COc1cccc(Cl)c1)c1ccc(Br)cc1,2.2 µM,1.6 µM,2500 nM,25.1 µM,< 50.2 µM,<2,51.8%,> 70%
NC(=S)N/N=C(\COc1cccc2ccccc12)c1ccc(Br)cc1,3 µM,3.4 µM,2400 nM,48.3 µM,< 96.5 µM,<2,–,> 70%
